# Experimental data: ChEMBL document CHEMBL2163271, “Antitumor agents 295. E-ring hydroxylated antofine and cryptopleurine analogues as antiproliferative agents: design, synthesis, and mechanistic studies” (J Med Chem, 2012)
# Calls of active or inactive are those of the source. No cut-off for these calls is given here.
# Experiments:
# [1] = system: KB; assay: Cytotoxicity against human KB cells after 2 hrs by methylene blue staining-based spectrophotometric analysis; type: functional, cell-based
# [2] = system: A549; assay: Cytotoxicity against human A549 cells after 2 hrs by methylene blue staining-based spectrophotometric analysis; type: functional, cell-based; settings: A549, 2 h
# [3] = Cytotoxicity against human KBVIN cells overexpressing P-gp after 2 hrs by methylene blue staining-based spectrophotometric analysis; type: functional, cell-based
# [4] = system: DU-145; assay: Cytotoxicity against human DU145 cells after 2 hrs by methylene blue staining-based spectrophotometric analysis; type: functional, cell-based; settings: DU-145, 2 h
# [5] = system: A549; assay: Cytotoxicity against human A549 cells assessed as decrease in cell number at 60 nM after 48 hrs by inverted phase-contrast microscopy; type: functional, cell-based
# Summary of the method: (§1)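 A549 cells exposed to a rising concentration series for 48 h, including 60 nM. Cells were viewed under an inverted phase-contrast microscope and photographed, and cell number and morphology were scored by eye.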
# [6] = system: A549; assay: Cytotoxicity against human A549 cells assessed as cell viability after 48 hrs by SRB assay; type: functional, cell-based; settings: A549, 48 h
# [7] = system: A549; assay: Downregulation of Eps 15 mRNA expression in human A549 cells by microarray analysis relative to control; type: functional
# Summary of the method: (§2)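 Gene expression profiling of treated versus untreated A549 cells, with pathways analysed in the MetaCore database.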
# [8] = system: A549; assay: Downregulation of CDK11 mRNA expression in human A549 cells by microarray analysis relative to control; type: functional; summary of the method: as §2
# [9] = system: A549; assay: Downregulation of cAMP dependent PKA cat mRNA expression in human A549 cells by microarray analysis relative to control; type: functional; summary of the method: as §2
# [10] = system: A549; assay: Downregulation of syntazin 7 mRNA expression in human A549 cells by microarray analysis relative to control; type: functional; summary of the method: as §2
# [11] = system: A549; assay: Downregulation of rabaptin-5 mRNA expression in human A549 cells by microarray analysis relative to control; type: functional; summary of the method: as §2
# [12] = system: A549; assay: Downregulation of SNAP-25 mRNA expression in human A549 cells by microarray analysis relative to control; type: functional; summary of the method: as §2
# [13] = system: A549; assay: Downregulation of beta-catenin expression in human A549 cells at 3.6 nM after 48 hrs by RT-PCR analysis
# [14] = system: A549; assay: Downregulation of collagen 4 mRNA expression in human A549 cells by microarray analysis relative to control; type: functional; summary of the method: as §2
# [15] = system: A549; assay: Downregulation of DYRK2 mRNA expression in human A549 cells by microarray analysis relative to control; type: functional; summary of the method: as §2
# [16] = system: A549; assay: Downregulation of HSP90 mRNA expression in human A549 cells by microarray analysis relative to control; type: functional; summary of the method: as §2
# [17] = Cytotoxicity against human PC9IR cells assessed as cell viability after 48 hrs by SRB assay; type: functional, cell-based
# Summary of the method: (§3)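 Human NSCLC lines (CL1-0, CL1-5, PC9, PC9IR) exposed to increasing compound concentrations for 48 h. Growth read by sulforhodamine B (SRB) staining, with IC50 in nM taken from the dose-response.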
# [18] = system: A549; assay: Downregulation of PI3K reg class 1A mRNA expression in human A549 cells by microarray analysis relative to control; type: functional; summary of the method: as §2
# [19] = system: A549; assay: Downregulation of SAP18 mRNA expression in human A549 cells by microarray analysis relative to control; type: functional; summary of the method: as §2
# [20] = system: A549; assay: Cytotoxicity against human A549 cells assessed as effect on cell morphology at 60 nM after 48 hrs by inverted phase-contrast microscopy; type: functional, cell-based; summary of the method: as §1
# [21] = system: PC-9; assay: Cytotoxicity against human PC9 cells assessed as cell viability after 48 hrs by SRB assay; type: functional, cell-based; settings: PC-9, 48 h; summary of the method: as §3
# [22] = system: MRC5; assay: Cytotoxicity against human MRC5 cells assessed as cell viability after 48 hrs by SRB assay; type: functional, cell-based; settings: MRC5, 48 h
# [23] = system: A549; assay: Downregulation of HSP90 expression in human A549 cells at 3.6 nM after 48 hrs by RT-PCR analysis; type: functional, cell-based
# Summary of the method: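 A549 cells exposed at 3.6 nM for 48 h. Transcript levels were measured by RT-PCR and compared with untreated cells.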
# [24] = system: A549; assay: Downregulation of EEA1 mRNA expression in human A549 cells by microarray analysis relative to control; type: functional; summary of the method: as §2
# [25] = system: A549; assay: Downregulation of beta-catenin mRNA expression in human A549 cells by microarray analysis relative to control
# [26] = system: A549; assay: Downregulation of PLEKHA8 mRNA expression in human A549 cells by microarray analysis relative to control; type: functional; summary of the method: as §2
# [27] = Cytotoxicity against human CL1-5 cells assessed as cell viability after 48 hrs by SRB assay; type: functional, cell-based; settings: CL1-5, 48 h; summary of the method: as §3
# [28] = system: A549; assay: Downregulation of cyclin D protein expression in human A549 cells at 3.6 to 100 nM after 48 hrs by Western blot analysis; type: functional, cell-based
# [29] = system: A549; assay: Downregulation of XIAP mRNA expression in human A549 cells by microarray analysis relative to control; type: functional; summary of the method: as §2
# [30] = system: A549; assay: Downregulation of casein kinase 1 mRNA expression in human A549 cells by microarray analysis relative to control; type: functional; summary of the method: as §2
# [31] = system: A549; assay: Upregulation of ubiquitin mRNA expression in human A549 cells by microarray analysis relative to control; type: functional; summary of the method: as §2
# [32] = system: A549; assay: Downregulation of FBXW mRNA expression in human A549 cells by microarray analysis relative to control; type: functional; summary of the method: as §2
# [33] = Cytotoxicity against human CL1-0 cells assessed as cell viability after 48 hrs by SRB assay; type: functional, cell-based; settings: CL1-0, 48 h; summary of the method: as §3
# [34] = system: SK-BR-3; assay: Cytotoxicity against human SKBR3 cells after 2 hrs by methylene blue staining-based spectrophotometric analysis; type: functional, cell-based; settings: SK-BR-3, 2 h
# [35] = system: A549; assay: Downregulation of myosin 5b mRNA expression in human A549 cells by microarray analysis relative to control; type: functional; summary of the method: as §2
# [36] = system: A549; assay: Downregulation of PI3K cat class 1A mRNA expression in human A549 cells by microarray analysis relative to control; type: functional; summary of the method: as §2
# [37] = system: A549; assay: Downregulation of PLAU mRNA expression in human A549 cells by microarray analysis relative to control; type: functional; summary of the method: as §2
# [38] = system: A549; assay: Downregulation of PECALM mRNA expression in human A549 cells by microarray analysis relative to control; type: functional; summary of the method: as §2
# [39] = system: A549; assay: Downregulation of FRS2 mRNA expression in human A549 cells by microarray analysis relative to control; type: functional; summary of the method: as §2
# [40] = system: A549; assay: Downregulation of VTI1B mRNA expression in human A549 cells by microarray analysis relative to control; type: functional; summary of the method: as §2
# [41] = system: A549; assay: Downregulation of SKP2 mRNA expression in human A549 cells by microarray analysis relative to control; type: functional; summary of the method: as §2
# [42] = system: A549; assay: Downregulation of HSP90 protein expression in human A549 cells at 3.6 to 100 nM after 48 hrs by Western blot analysis; type: functional, cell-based
# Summary of the method: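 A549 cells treated with graded compound concentrations for 48 h. Whole-cell extracts were immunoblotted with antibody against HSP90.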
# [43] = system: A549; assay: Downregulation of beta-catenin protein expression in human A549 cells at 3.6 to 100 nM after 48 hrs by Western blot analysis
# [44] = system: A549; assay: Downregulation of fibronectin mRNA expression in human A549 cells by microarray analysis relative to control; type: functional; summary of the method: as §2
smiles,measurement,setting,value
COc1ccc2c3c(c4cc(OC)c(OC)cc4c2c1)C[C@H]1C[C@H](OC)CCN1C3,IC50,[1],100 nM
same,IC50,[2],25 nM
same,IC50,[3],66 nM
same,IC50,[4],56 nM
COc1ccc2c3c(c4cc(OC)c(OC)cc4c2c1)C[C@H]1C[C@H](O)CCN1C3,Activity,[5],Active
same,IC50,[6],9 nM
same,fold change (FC),[7],<10
same,fold change (FC),[8],<10
same,fold change (FC),[9],<10
same,fold change (FC),[10],<10
same,fold change (FC),[11],<10
same,fold change (FC),[12],<10
same,Activity,[13],Active
same,fold change (FC),[14],<10
same,fold change (FC),[15],<10
same,fold change (FC),[16],<10
same,IC50,[17],43.2 nM
same,fold change (FC),[18],<10
same,fold change (FC),[19],<10
same,Activity,[20],inactive
same,IC50,[21],8.2 nM
same,IC50,[22],98 nM
same,Activity,[23],Active
same,fold change (FC),[24],<10
same,fold change (FC),[25],<10
same,fold change (FC),[26],<10
same,IC50,[27],8.7 nM
same,Activity,[28],Active
same,fold change (FC),[29],<10
same,fold change (FC),[30],<10
same,fold change (FC),[31],>10
same,IC50,[1],23 nM
same,fold change (FC),[32],<10
same,IC50,[2],22 nM
same,IC50,[33],58.4 nM
same,IC50,[34],72 nM
same,fold change (FC),[35],<10
same,fold change (FC),[36],<10
same,fold change (FC),[37],<10
same,fold change (FC),[38],<10
same,IC50,[3],25 nM
same,fold change (FC),[39],<10
same,fold change (FC),[40],<10
same,fold change (FC),[41],<10
same,Activity,[42],Active
same,IC50,[4],11 nM
same,Activity,[43],Active
same,fold change (FC),[44],<10
COc1ccc2c3c(c4cc(OC)c(OC)cc4c2c1)C[C@H]1COCCN1C3,IC50,[6],40 nM
same,IC50,[22],252 nM
COc1ccc2c3c(c4cc(OC)c(OC)cc4c2c1)C[C@H]1C[C@@H](O)CN1C3,IC50,[1],780 nM
same,IC50,[2],610 nM
same,IC50,[3],640 nM
same,IC50,[4],700 nM
COc1ccc2c3c(c4cc(OC)c(OC)cc4c2c1)C[C@H]1[C@@H](O)CCN1C3,IC50,[1],1830 nM
same,IC50,[2],2810 nM
same,IC50,[3],3420 nM
same,IC50,[4],3200 nM
COc1ccc2c3c(c4cc(OC)c(OC)cc4c2c1)C[C@H]1C[C@H](O)CN1C3,IC50,[1],1810 nM
same,IC50,[2],2270 nM
same,IC50,[3],2210 nM
same,IC50,[4],1800 nM
